This note sets out measurements from ChEMBL document CHEMBL1772980, “Synthesis and evaluation of new furanyl and thiophenyl azoles as antileishmanial agents” (Eur J Med Chem, 2011).

Active and inactive are the calls of the source. The rule behind the calls is not given here.

As usually defined, the inhibition is the share of the control response that was lost under treatment. As usually defined, the IC50 is the midpoint of a concentration-inhibition curve. A higher IC50 goes with weaker potency in that assay. As a reminder, the CC50 is the concentration giving 50% cytotoxicity.

The subject of data set [1] is Leishmania donovani. Put plainly: Antipromastigote activity against Leishmania donovani MHOM/IN/80/Dd8 promastigotes assessed as luciferase activity of viable cells at 20 uM after 72 hrs by luminometry. It is filed as functional. Particulars: MHOM/IN/80/Dd8, 72 h. In outline:
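Late-log luciferase-transfected promastigotes were seeded at 5 × 10⁵ per well in medium 199 with parallel DMSO dilutions as controls. After incubation, a suspension aliquot was mixed 1:1 with Steady Glo reagent and luminescence read as RLU. Percentage inhibition = (N − n) × 100/N, where N is mean control RLU and n is mean treated RLU.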

In data set [2] the test system is Leishmania donovani. The experiment in a line: Antiamastigote activity against Leishmania donovani MHOM/IN/80/Dd8 amastigotes infected in mouse macrophage after 72 hrs by luciferase reporter gene assay. It is filed as functional, organism-based. Particulars: MHOM/IN/80/Dd8, 72 h. Put shortly: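 Mouse J-774A.1 macrophages were seeded at 4 × 10⁴ cells/well in RPMI-1640 with 10% foetal calf serum, 37 °C, CO₂, for 24 h. They were then infected with stationary-phase luciferase-expressing promastigotes at 4 × 10⁵/well. Compounds were added in dilutions starting from 40 and incubated 72 h at 37 °C. Medium was replaced by PBS plus Steady Glo, luminescence read as RLU, and IC50 fitted by four-parameter Hill regression.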

A short description of data set [3]: Cytotoxicity against mouse J774A1 cells assessed as cell viability after 72 hrs by MTT assay. It is filed as cell-based, J774.A1. In general terms: Tetrazolium assays rely on reduction of a dye to a coloured formazan, in cell work by metabolically active cells.
A short description of data set [4]: Selectivity index, ratio of CC50 for mouse J774A.1 cells to IC50 for Leishmania donovani MHOM/IN/80/Dd8 amastigotes. It counts as functional.
In data set [5] the test system is Leishmania donovani. Put plainly: Antiamastigote activity against Leishmania donovani MHOM/IN/80/Dd8 amastigotes infected in mouse macrophage at 40 uM after 72 hrs by luciferase reporter gene assay. It counts as functional, organism-based. In general terms: In a reporter assay the amount or activity of a reporter protein is the signal.

Take `Fc1ccc(F)c(COC(CCn2ccnc2)c2ccco2)c1` (centres undefined): the inhibition at 20 µM with Leishmania donovani [1] amounted to 99%. Also, in the data set on Leishmania donovani [2], the IC50 was determined as 5.35 µM. Also, the CC50 at 72 h in data set [3] was 30.9 µM. Further, the “Selectivity Index” value in data set [4] is reported as 5.77.
For `Fc1ccc(COC(CCn2cncn2)c2cccs2)c(F)c1` (centres undefined), the inhibition at 20 µM in the data set on Leishmania donovani [1] stood at 92%. Further, the inhibition result with Leishmania donovani [5] was “inactive”.
As to `Clc1ccc(COC(CCn2ccnc2)c2ccco2)c(Cl)c1` (centres undefined), in the data set on Leishmania donovani [1], the inhibition at 20 µM was 91.8%. In the data set on Leishmania donovani [2], this compound came in with an IC50 of 5.15 µM. Also, the CC50 at 72 h in data set [3] was found to be 56.2 µM. The “Selectivity Index” value in data set [4] is recorded as 10.9.
Take `Fc1ccc(F)c(COC(CCn2ccnc2)c2cccs2)c1` (centres undefined): the inhibition at 20 µM in the data set with Leishmania donovani [1] turned out to be 86.8%. Also, the IC50 with Leishmania donovani [2] is 7.35 µM. The CC50 at 72 h in data set [3] worked out at 15.1 µM. The “Selectivity Index” value in data set [4] is 2.05.
As for `Clc1ccc(COC(CCn2cncn2)c2ccco2)c(Cl)c1` (centres undefined), the inhibition at 20 µM in the data set with Leishmania donovani [1] was found to be 97.8%. In addition, in the data set on Leishmania donovani [5], the inhibition result was “inactive”.
Consider `Clc1cccc(COC(CCn2cncn2)c2cccs2)c1` (centres undefined), for which, in the data set on Leishmania donovani [1], the inhibition at 20 µM is 80.6%. Also, inhibition in the data set with Leishmania donovani [2] was half-maximal at 8.04 µM (IC50). Besides, the CC50 at 72 h in data set [3] was 15.6 µM. For the same compound, in data set [4], the “Selectivity Index” value stood at 1.93.
As for `Clc1ccc(COC(CCn2cncn2)c2cccs2)c(Cl)c1` (centres undefined), the inhibition at 20 µM with Leishmania donovani [1] amounted to 97.1%. In the data set with Leishmania donovani [5], the inhibition result was “inactive”.
As for `Fc1ccc(COC(CCn2ccnc2)c2ccco2)c(F)c1` (centres undefined), the inhibition at 20 µM in the data set on Leishmania donovani [1] was 95.5%. Also, the IC50 in the data set with Leishmania donovani [2] worked out at 4.2 µM. For the same compound, the CC50 at 72 h in data set [3] was found to be 28.8 µM. In data set [4], the “Selectivity Index” value was found to be 6.86.
As for `Clc1ccc(COC(Cn2ccnc2)c2ccc(Cl)cc2Cl)c(Cl)c1` (centres undefined) [MICONAZOLE], in the data set with Leishmania donovani [1], the inhibition at 20 µM was found to be 100%. In the data set with Leishmania donovani [2], this compound had an IC50 of 6 µM. Also, the cytotoxic concentration (CC50) at 72 h in data set [3] was 9.93 µM. In addition, the “Selectivity Index” value in data set [4] is listed as 1.66.
As for `Clc1ccc(Cl)c(COC(CCn2ccnc2)c2cccs2)c1` (centres undefined), the inhibition at 20 µM in the data set with Leishmania donovani [1] came to 85.9%. Besides, 6.75 µM corresponded to half-maximal inhibition in the data set with Leishmania donovani [2] (IC50). Further, the CC50 at 72 h in data set [3] worked out at 18 µM. In data set [4], the “Selectivity Index” value was 2.66.
With `Clc1ccc(Cl)c(COC(CCn2cncn2)c2cccs2)c1` (centres undefined), in the data set with Leishmania donovani [1], the inhibition at 20 µM was determined as 97.3%. Besides, in the data set with Leishmania donovani [5], the inhibition result was “inactive”.
Consider `Clc1ccc(Cl)c(COC(CCn2cncn2)c2ccco2)c1` (centres undefined), for which the inhibition at 20 µM in the data set on Leishmania donovani [1] was found to be 94.5%. In addition, the IC50 in the data set on Leishmania donovani [2] turned out to be 9.39 µM. The CC50 at 72 h in data set [3] is 28.9 µM. For the same compound, the “Selectivity Index” value in data set [4] amounted to 3.08.
For `CCCCCCCCCCCCCCCCOP(=O)([O-])OCC[N+](C)(C)C` [MILTEFOSINE], in that order: 99.9%, 13.4 µM, 3.23 µM and 0.24.
In the case of `Fc1ccc(F)c(COC(CCn2cncn2)c2ccco2)c1` (centres undefined), the inhibition at 20 µM with Leishmania donovani [1] was 98.5%. In addition, the inhibition result in the data set with Leishmania donovani [5] is “inactive”.
Turning to `Clc1cccc(COC(CCn2ccnc2)c2cccs2)c1` (centres undefined), the inhibition at 20 µM with Leishmania donovani [1] was 100%. This compound registered a 50% inhibitory concentration (IC50) with Leishmania donovani [2] of 5.14 µM. Further, the CC50 at 72 h in data set [3] was determined as 46 µM. Moreover, the “Selectivity Index” value in data set [4] is 8.93.
Turning to `Clc1ccc(Cl)c(COC(CCn2ccnc2)c2ccco2)c1` (centres undefined), the inhibition at 20 µM in the data set with Leishmania donovani [1] came out at 96%. In addition, 4.03 µM corresponded to half-maximal inhibition with Leishmania donovani [2] (IC50). The CC50 at 72 h in data set [3] came to 37.6 µM. The “Selectivity Index” value in data set [4] amounted to 7.15.
As to `Fc1ccc(COC(CCn2cncn2)c2ccco2)c(F)c1` (centres undefined), the inhibition at 20 µM with Leishmania donovani [1] was 90.5%. In the data set with Leishmania donovani [5], the inhibition result is “inactive”.
For `Fc1ccc(COC(CCn2ccnc2)c2cccs2)c(F)c1` (centres undefined), in the data set with Leishmania donovani [1], the inhibition at 20 µM was 90.6%. The compound also returned a half-inhibitory concentration (IC50) with Leishmania donovani [2] of 7.81 µM. Moreover, the CC50 at 72 h in data set [3] turned out to be 34.4 µM. The “Selectivity Index” value in data set [4] came to 4.4.
With `Clc1cccc(COC(CCn2ccnc2)c2ccco2)c1` (centres undefined), the inhibition at 20 µM with Leishmania donovani [1] is 100%. The compound also showed a half-maximal inhibitory concentration (IC50) in the data set on Leishmania donovani [2] of 3.04 µM. Further, the CC50 at 72 h in data set [3] worked out at 60.2 µM. Also, the “Selectivity Index” value in data set [4] was 19.8.
In the case of `Fc1ccc(F)c(COC(CCn2cncn2)c2cccs2)c1` (centres undefined), in the data set with Leishmania donovani [1], the inhibition at 20 µM is 94.8%. In addition, the inhibition result in the data set on Leishmania donovani [5] was “inactive”.
Turning to `Clc1ccc(COC(CCn2ccnc2)c2cccs2)c(Cl)c1` (centres undefined), the inhibition at 20 µM with Leishmania donovani [1] was 87.8%. In the data set with Leishmania donovani [2], this compound registered an IC50 of 5.26 µM. Further, the CC50 at 72 h in data set [3] was determined as 29.7 µM. Further, the “Selectivity Index” value in data set [4] was 5.65.
Consider `Clc1cccc(COC(CCn2cncn2)c2ccco2)c1` (centres undefined), for which the inhibition at 20 µM in the data set with Leishmania donovani [1] worked out at 97.5%. The IC50 in the data set with Leishmania donovani [2] came out at 7.36 µM. In addition, the CC50 at 72 h in data set [3] is 18.6 µM. Also, the “Selectivity Index” value in data set [4] worked out at 3.17.
